# Test results reported in PubChem BioAssay AID588582 (Sanford-Burnham Center for Chemical Genomics, 2011).
# Activity calls are given as the source filed them.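 How the source made its calls: active means mean EC50 at or below 20 µM; inactive means the rest.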
# Target: CHO-XBP1 luciferase reporter, IRE1-XBP1 arm activation
# Test: activators of UPR adaptive arm reporter – cell-based, luciferase luminescence, set 2, counter-screen for UPR apoptotic arm activator project, SAR follow-up (AID 588582)
# Outline: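 Test system: CHO-XBP1 luciferase reporter cells. Timing: cells plated 16–18 h before dosing, compound exposure 6 h at 37 °C. Signal: Steady-Glo luminescence. Doses: concentration series, DMSO ≤1% final.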
row,Structure (SMILES),EC50
1,O=C(Nc1nc2c(F)c(F)ccc2s1)c1ccccn1,> 80 µM (inactive)
2,O=C(Nc1ccc(S(=O)(=O)C2CCOCC2)cc1)c1ccc([N+](=O)[O-])o1,> 80 µM (inactive)
3,O=C(Nc1nc2cc(F)cc(F)c2s1)c1ccccn1,> 80 µM (inactive)
4,O=C(Nc1ccc(S(=O)(=O)N2CCC3(CCCCC3)CC2)cc1)c1ccc([N+](=O)[O-])o1,> 80 µM (inactive)
5,O=C(Nc1nc2cc(F)c(F)cc2s1)c1ccccn1,> 80 µM (inactive)
6,O=C(Nc1ccc(S(=O)(=O)N2CCC(F)CC2)cc1)c1ccc([N+](=O)[O-])o1,> 80 µM (inactive)
7,O=C(Nc1nc2ccc(C(F)(F)F)cc2s1)c1ccccn1,> 80 µM (inactive)
8,O=C(Nc1nc2cc(F)ccc2s1)c1ccccn1,> 80 µM (inactive)
9,CC1(C)CCN(S(=O)(=O)c2ccc(NC(=O)c3cccc([N+](=O)[O-])c3)cc2)CC1,> 80 µM (inactive)
10,CC1CN(S(=O)(=O)c2ccc(NC(=O)c3ccc([N+](=O)[O-])o3)cc2)CC(C)O1 (stereo not drawn),> 80 µM (inactive)
11,CC1(C)CCN(S(=O)(=O)c2ccc(NC(=O)c3ccc(C(F)(F)F)o3)cc2)CC1,> 80 µM (inactive)
12,O=C(Nc1nc2c(F)ccc(F)c2s1)c1ccccn1,> 80 µM (inactive)
13,Cn1c([N+](=O)[O-])cnc1C(=O)Nc1ccc(S(=O)(=O)N2CCC(C)(C)CC2)cc1,> 80 µM (inactive)
14,CC(C)(C)C1CCN(S(=O)(=O)c2ccc(NC(=O)c3ccc([N+](=O)[O-])o3)cc2)CC1,> 80 µM (inactive)
15,O=C(Nc1nc2ccc(Cl)cc2s1)c1ccccn1,> 80 µM (inactive)
16,O=C(Nc1nc2cccc(F)c2s1)c1ccccn1,> 80 µM (inactive)
17,O=C(Nc1ccc(S(=O)(=O)N2CCC(Cl)CC2)cc1)c1ccc([N+](=O)[O-])o1,> 80 µM (inactive)
18,O=C(Nc1nc2ccc(F)c(F)c2s1)c1ccccn1,> 80 µM (inactive)
